In ChEMBL document CHEMBL4411337, “2-Aminothiazole Derivatives as Selective Allosteric Modulators of the Protein Kinase CK2. 1. Identification of an Allosteric Binding Site” (J Med Chem, 2019):
The source made the active and inactive calls. The calls are words filed in the database; no cut-off is given here.

What was measured:
[1] = molecular target: Aurora kinase B (Homo sapiens) (UniProt Q96GD4); experiment: Inhibition of aurora B (unknown origin) assessed as residual activity at 50 uM relative to control
Aurora kinase B (Homo sapiens), sequence (Q96GD4 whole entry): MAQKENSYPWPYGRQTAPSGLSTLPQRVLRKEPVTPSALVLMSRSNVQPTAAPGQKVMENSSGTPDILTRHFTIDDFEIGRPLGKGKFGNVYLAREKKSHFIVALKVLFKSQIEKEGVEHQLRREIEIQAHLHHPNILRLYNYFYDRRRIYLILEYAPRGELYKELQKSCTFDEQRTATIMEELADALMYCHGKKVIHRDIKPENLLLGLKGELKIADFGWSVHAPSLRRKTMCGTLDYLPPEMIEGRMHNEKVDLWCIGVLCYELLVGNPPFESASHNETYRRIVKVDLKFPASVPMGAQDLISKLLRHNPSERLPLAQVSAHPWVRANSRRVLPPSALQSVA
Procedure, shortened: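 Profiling panel of 44 human kinases. ATP set to each kinase's Km. Run in duplicate; duplicates within 15–17% of each other.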

[2] = molecular target: CDK9/cyclin T1 (Homo sapiens) (UniProt O60563+P50750); experiment: Inhibition of CDK9/cyclin T1 (unknown origin) assessed as residual activity at 50 uM relative to control; format: protein-complex assay
Procedure, shortened: (§1)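 Selectivity profiling against a panel of 44 human kinases. For each kinase, ATP was set to that kinase's Km. Values are residual activity in duplicate assays.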

[3] = molecular target: Cyclin-dependent kinase 1/cyclin B1 (Homo sapiens) (UniProt P06493+P14635); experiment: Inhibition of CDK1/cyclin B (unknown origin) assessed as residual activity at 50 uM relative to control; format: protein-complex assay; procedure, shortened: as §1
[4] = molecular target: Dual specificity tyrosine-phosphorylation-regulated kinase 2 (Homo sapiens) (UniProt Q92630); experiment: Inhibition of DYRK2 (unknown origin) assessed as residual activity at 50 uM relative to control; procedure, shortened: as §1
Dual specificity tyrosine-phosphorylation-regulated kinase 2 (Homo sapiens), sequence (Q92630 whole entry): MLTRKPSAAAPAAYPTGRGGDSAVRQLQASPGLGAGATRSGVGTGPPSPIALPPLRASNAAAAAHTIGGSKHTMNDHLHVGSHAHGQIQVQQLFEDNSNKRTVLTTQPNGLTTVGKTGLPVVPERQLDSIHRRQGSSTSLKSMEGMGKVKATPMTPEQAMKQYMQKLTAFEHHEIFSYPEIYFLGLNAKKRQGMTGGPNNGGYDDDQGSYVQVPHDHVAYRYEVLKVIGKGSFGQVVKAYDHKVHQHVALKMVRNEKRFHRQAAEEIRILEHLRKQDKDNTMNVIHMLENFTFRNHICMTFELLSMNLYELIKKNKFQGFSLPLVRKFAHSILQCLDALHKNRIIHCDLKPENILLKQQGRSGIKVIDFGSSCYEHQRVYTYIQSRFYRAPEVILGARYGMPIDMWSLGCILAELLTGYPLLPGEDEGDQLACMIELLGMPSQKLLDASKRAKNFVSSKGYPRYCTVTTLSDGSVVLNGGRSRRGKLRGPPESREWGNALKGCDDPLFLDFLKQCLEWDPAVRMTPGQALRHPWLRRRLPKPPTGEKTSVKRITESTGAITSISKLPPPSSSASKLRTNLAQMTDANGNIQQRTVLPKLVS

[5] = molecular target: Homeodomain-interacting protein kinase 3 (Homo sapiens) (UniProt Q9H422); experiment: Inhibition of HIPK3 (unknown origin) assessed as residual activity at 50 uM relative to control; procedure, shortened: as §1
Homeodomain-interacting protein kinase 3 (Homo sapiens), sequence (Q9H422 whole entry, looked up): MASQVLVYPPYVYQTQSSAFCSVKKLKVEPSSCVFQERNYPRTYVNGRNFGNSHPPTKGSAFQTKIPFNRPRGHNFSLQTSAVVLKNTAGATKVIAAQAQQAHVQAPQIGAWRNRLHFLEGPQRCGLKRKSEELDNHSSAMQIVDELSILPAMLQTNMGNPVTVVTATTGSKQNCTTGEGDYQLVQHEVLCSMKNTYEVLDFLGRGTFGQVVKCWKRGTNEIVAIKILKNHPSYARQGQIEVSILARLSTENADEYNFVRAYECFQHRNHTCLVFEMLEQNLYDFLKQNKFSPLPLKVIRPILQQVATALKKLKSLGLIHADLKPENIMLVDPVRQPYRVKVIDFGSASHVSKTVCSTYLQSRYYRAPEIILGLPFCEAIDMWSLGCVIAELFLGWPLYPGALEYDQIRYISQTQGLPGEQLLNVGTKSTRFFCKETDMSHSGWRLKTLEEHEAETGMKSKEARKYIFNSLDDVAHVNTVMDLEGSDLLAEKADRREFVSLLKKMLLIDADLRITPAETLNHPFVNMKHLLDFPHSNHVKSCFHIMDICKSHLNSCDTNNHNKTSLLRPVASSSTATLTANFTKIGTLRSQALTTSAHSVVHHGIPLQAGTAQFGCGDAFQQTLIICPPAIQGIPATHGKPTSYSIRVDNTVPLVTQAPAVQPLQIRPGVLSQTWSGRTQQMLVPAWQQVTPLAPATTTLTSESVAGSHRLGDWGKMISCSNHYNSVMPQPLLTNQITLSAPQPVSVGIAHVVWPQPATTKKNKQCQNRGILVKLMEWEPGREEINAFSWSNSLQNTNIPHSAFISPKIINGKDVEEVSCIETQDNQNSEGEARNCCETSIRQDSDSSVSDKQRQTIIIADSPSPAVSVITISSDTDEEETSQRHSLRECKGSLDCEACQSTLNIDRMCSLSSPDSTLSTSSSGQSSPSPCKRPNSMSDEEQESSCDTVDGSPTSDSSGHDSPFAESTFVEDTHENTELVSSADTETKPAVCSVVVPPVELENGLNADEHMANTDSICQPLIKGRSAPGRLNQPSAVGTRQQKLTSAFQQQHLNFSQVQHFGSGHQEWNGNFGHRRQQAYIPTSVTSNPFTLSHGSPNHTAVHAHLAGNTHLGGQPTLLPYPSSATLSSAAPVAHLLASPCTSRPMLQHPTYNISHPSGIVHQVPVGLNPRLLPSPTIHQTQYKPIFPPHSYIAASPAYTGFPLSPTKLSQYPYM

[6] = molecular target: Serine/threonine-protein kinase mTOR (Homo sapiens) (UniProt P42345); experiment: Inhibition of MTOR (unknown origin) assessed as residual activity at 50 uM relative to control; procedure, shortened: as §1
[7] = molecular target: Tyrosine-protein kinase Lyn (Homo sapiens) (UniProt P07948); experiment: Inhibition of LYN (unknown origin) assessed as residual activity at 50 uM relative to control; procedure, shortened: as §1
[8] = molecular target: Serine/threonine-protein kinase pim-1 (Homo sapiens) (UniProt P11309); experiment: Inhibition of PIM1 (unknown origin) assessed as residual activity at 50 uM relative to control; procedure, shortened: as §1
[9] = molecular target: Cyclin-dependent kinase 7/ cyclin H (Homo sapiens) (UniProt P51946+P50613); experiment: Inhibition of CDK7/cyclin H (unknown origin) assessed as residual activity at 50 uM relative to control; format: protein-complex assay; procedure, shortened: as §1
[10] = molecular target: Cyclin-dependent kinase 2/cyclin E1 (Homo sapiens) (UniProt P24864+P24941); experiment: Inhibition of CDK2/cyclin E (unknown origin) assessed as residual activity at 50 uM relative to control; format: protein-complex assay; procedure, shortened: as §1
[11] = molecular target: Casein kinase II subunit alpha (Homo sapiens, UniProt P68400); experiment: Mixed-type inhibition of recombinant human GST-tagged CK2alpha in presence of ATP by Lineweaver-Burk plot analysis
Casein kinase II subunit alpha, sequence (P68400 whole entry): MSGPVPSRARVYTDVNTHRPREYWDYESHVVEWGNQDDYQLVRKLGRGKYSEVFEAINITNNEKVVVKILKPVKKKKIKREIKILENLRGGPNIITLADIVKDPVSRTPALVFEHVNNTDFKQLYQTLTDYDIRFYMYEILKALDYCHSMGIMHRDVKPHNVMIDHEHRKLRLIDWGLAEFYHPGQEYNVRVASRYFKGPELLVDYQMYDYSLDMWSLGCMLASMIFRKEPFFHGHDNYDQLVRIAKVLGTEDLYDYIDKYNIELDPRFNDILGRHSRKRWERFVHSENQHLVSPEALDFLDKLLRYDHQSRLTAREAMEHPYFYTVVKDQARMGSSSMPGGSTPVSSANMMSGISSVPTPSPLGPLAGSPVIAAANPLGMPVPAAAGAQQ

[12] = molecular target: Muscle, skeletal receptor tyrosine-protein kinase (Homo sapiens) (UniProt O15146); experiment: Inhibition of MUSK (unknown origin) assessed as residual activity at 50 uM relative to control; procedure, shortened: as §1
Muscle, skeletal receptor tyrosine-protein kinase (Homo sapiens), sequence (O15146 whole entry): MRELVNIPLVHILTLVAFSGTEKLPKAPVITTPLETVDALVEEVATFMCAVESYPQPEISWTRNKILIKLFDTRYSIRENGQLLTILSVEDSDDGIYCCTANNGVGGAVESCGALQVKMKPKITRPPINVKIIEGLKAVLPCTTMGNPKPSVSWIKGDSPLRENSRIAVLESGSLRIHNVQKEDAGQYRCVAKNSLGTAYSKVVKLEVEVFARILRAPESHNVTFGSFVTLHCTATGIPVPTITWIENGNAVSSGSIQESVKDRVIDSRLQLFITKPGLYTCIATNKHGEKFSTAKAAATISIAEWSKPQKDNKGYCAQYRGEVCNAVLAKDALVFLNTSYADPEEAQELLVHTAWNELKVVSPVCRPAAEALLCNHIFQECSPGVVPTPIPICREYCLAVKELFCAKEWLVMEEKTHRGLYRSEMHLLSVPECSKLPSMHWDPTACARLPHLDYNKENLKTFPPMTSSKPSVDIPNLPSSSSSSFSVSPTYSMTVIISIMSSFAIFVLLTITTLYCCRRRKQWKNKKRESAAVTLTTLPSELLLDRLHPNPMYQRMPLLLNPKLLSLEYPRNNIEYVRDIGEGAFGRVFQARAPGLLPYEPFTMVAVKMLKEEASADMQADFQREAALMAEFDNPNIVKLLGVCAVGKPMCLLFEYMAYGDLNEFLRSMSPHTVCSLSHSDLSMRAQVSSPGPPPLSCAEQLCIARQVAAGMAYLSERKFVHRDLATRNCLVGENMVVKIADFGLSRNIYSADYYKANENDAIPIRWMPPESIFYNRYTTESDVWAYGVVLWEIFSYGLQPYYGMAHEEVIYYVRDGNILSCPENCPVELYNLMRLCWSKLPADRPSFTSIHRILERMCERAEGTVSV

[13] = molecular target: Casein kinase II alpha/beta (Homo sapiens) (UniProt P67870+P68400); experiment: Inhibition of recombinant human GST-tagged CK2alpha2/CK2beta2 at 15 uM in presence of ATP by radiometric kinase assay; format: protein-complex assay
Casein kinase II alpha/beta (Homo sapiens), sequence (P67870 2-215 limits assumed): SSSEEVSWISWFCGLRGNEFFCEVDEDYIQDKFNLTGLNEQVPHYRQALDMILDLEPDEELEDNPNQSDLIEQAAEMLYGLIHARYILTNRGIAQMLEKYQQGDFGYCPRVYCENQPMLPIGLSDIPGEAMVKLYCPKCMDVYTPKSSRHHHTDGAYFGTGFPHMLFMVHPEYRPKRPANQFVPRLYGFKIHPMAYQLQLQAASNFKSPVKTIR
Casein kinase II alpha/beta (Homo sapiens), sequence (P68400 whole entry partner): as the sequence (P68400 whole entry) above

[14] = molecular target: Hepatocyte growth factor receptor (Homo sapiens) (UniProt P08581); experiment: Inhibition of MET (unknown origin) assessed as residual activity at 50 uM relative to control; procedure, shortened: as §1
Hepatocyte growth factor receptor (Homo sapiens), sequence (P08581 whole entry): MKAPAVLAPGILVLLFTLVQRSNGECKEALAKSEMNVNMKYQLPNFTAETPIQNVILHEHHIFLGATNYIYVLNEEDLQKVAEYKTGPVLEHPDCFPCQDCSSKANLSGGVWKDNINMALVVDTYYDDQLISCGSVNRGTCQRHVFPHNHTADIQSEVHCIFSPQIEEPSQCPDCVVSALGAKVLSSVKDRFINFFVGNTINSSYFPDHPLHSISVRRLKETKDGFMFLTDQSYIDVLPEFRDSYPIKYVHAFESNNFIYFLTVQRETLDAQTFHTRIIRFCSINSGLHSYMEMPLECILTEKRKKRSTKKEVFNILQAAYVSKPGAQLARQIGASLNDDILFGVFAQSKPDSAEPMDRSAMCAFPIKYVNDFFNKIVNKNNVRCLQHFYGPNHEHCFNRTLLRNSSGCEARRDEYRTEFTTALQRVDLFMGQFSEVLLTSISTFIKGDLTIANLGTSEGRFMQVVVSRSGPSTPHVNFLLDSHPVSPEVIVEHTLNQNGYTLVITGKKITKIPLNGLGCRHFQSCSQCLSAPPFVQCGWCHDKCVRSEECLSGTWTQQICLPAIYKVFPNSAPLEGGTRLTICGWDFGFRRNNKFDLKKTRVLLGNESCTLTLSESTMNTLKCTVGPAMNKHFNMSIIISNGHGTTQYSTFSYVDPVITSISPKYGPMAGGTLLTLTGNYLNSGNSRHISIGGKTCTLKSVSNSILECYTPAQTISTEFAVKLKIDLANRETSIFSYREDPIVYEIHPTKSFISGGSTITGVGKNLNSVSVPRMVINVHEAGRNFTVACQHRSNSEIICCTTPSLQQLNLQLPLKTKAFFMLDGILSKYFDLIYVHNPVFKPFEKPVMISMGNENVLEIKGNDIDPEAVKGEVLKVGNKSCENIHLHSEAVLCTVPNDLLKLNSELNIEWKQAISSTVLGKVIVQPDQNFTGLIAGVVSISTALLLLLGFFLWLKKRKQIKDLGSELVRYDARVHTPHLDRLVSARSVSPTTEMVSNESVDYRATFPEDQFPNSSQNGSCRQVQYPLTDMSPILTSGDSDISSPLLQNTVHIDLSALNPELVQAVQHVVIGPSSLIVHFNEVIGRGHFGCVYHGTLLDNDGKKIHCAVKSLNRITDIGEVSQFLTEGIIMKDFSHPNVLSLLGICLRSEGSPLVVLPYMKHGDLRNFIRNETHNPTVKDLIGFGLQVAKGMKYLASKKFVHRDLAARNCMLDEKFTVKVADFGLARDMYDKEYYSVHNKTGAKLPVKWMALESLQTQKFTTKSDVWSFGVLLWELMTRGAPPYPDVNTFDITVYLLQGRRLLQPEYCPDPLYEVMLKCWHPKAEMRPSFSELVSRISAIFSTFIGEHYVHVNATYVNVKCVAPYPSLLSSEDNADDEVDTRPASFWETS

For `O=C(O)c1ccc(Nc2nc(-c3cccc([N+](=O)[O-])c3)cs2)cc1`, the Activity [1] was 74%, the Activity [2] was 99% and the Activity [3] was 89%. For the same molecule, the Activity [4] was 78%, the Activity [5] was 98% and the Activity [6] was 104%. For the same molecule, the Activity [7] was 104%, the Activity [8] was 46% and the Activity [9] was 104%. It also gave an Activity [10] of 101%, a Ki [11] of 1.6 µM and an Activity [12] of 62%. The inhibition [13] was “Active” and the Activity [14] was 102%.
